Laboratory results from publication PMC3594649 (Molecular pharmaceutics, 2013).
Read-outs that look alike come from different tables or passages of the source.

Columns and labels:
[1] = test system: ileum of TgCYP3A4/hPXR mice; test: In situ intestinal perfusion with mesenteric blood sampling, TgCYP3A4/hPXR mice; format: in vivo, mouse; details: for increase in intestinal permeability for darunavir: GF120918 4 μM in perfusate
[2] = format: in vivo, mouse
In short: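 An ileal segment of 2–3 cm was perfused open-loop at 0.2 ml/min, with or without GF120918 (4 μM) in the perfusate. Collected mesenteric blood was analysed by C18 HPLC with fluorescence detection (ex 268/em 347 nm). Metabolite is expressed relative to parent drug.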

[3] = concomitant administration of sulforaphane, humans; cited from earlier work

COc1cc2c(cc1OC)CN(CCc1ccc(NC(=O)c3cccc4c(=O)c5cccc(OC)c5[nH]c34)cc1)CC2 [GF120918, N-(4-[2-(1,2,3,4-tetrahydro-6,7-dimethoxy-2-isoquinolinyl)ethyl]-phenyl)-9,10-dihydro-5-methoxy-9-oxo-4-acridine carboxamide]
increase in intestinal permeability for darunavir ([1]; TgCYP3A4/hPXR mice not treated with rifampicin, darunavir 100 μM in FaSSIF, p < 0.05): 56% | increase in intestinal permeability for darunavir ([1]; rifampicin-treated TgCYP3A4/hPXR mice (10 mg/kg, 3 days), p<0.05): 400%

CC(C)(O)CN(C[C@@H](O)[C@H](Cc1ccccc1)NC(=O)O[C@H]1CO[C@H]2OCC[C@H]21)S(=O)(=O)c1ccc(N)cc1 [R426857]
concentration of R426857 relative to darunavir in mesenteric blood ([2]; TgCYP3A4/hPXR mice, perfusion without GF120918): less than 0.8% | relative amount of R426857 to darunavir in mesenteric blood ([2]; perfused with GF120918, rifampicin-treated TgCYP3A4/hPXR mice): 3.1% | relative amount of R426857 to darunavir in mesenteric blood ([2]; perfused with GF120918, untreated TgCYP3A4/hPXR mice): 1.6%

Nn1nnc2ccccc21 [aminobenzotriazole]
effect on intestinal permeability for darunavir ([1]; rifampicin-treated TgCYP3A4/hPXR mice, aminobenzotriazole 100 μM in perfusate): did not increase

C[S+]([O-])CCCCN=C=S (stereo not shown) [sulforaphane]
effect on rifampicin-caused decrease of midazolam AUC [3]: did not reduce
